Measurements reported in ChEMBL document CHEMBL5724801, “EUbOPEN Chemogenomics Library - Multiplex” (2024).
“And” between values parts separate entries of the source, which are not always exact repeats. Identical values can stand only once.

Experiments:
Type in all cases: toxicity, cell-based
Fibroblast = experiment: Multiplex assay against human fibroblast
Outline: (§1)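 At seeding, live cells were stained with Hoechst33342, BioTracker Green Microtubule Cytoskeleton Dye, MitoTracker Red and Annexin V Alexa Fluor 680. After compound addition they were imaged on a CQ1 microscope at 37°C and 5% CO2, and CellPathfinder machine-learning gating sorted them into Hoechst high-intensity objects or normal cells, with normal cells further split into healthy, pyknosed or fragmented nuclei and pyknosed cells into mitotic or apoptotic. Tubulin, mitochondrial-mass and membrane-permeability phenotypes are given as per cents of cells with healthy nuclei.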

HEK-293T = experiment: Multiplex assay against HEK293T; details: human; outline: as §1
U2OS = experiment: Multiplex assay against U2OS; details: human; outline: as §1
[1] = 12 h, 1 µM, compound concentration 1 uM
[2] = 12 h, 10 µM, compound concentration 10 uM
[3] = 24 h, 1 µM, compound concentration 1 uM
[4] = 24 h, 10 µM, compound concentration 10 uM
[5] = 48 h, 1 µM, compound concentration 1 uM
[6] = 48 h, 10 µM, compound concentration 10 uM

## N#Cc1c(N)nc(SCc2csc(-c3ccc(Cl)cc3)n2)c(C#N)c1-c1ccc(OCCO)cc1 [CAPADENOSON]
Fibroblast; [1]
  Population Apoptotic (%): 43% and 27%
  Population Healthy Nuclei (%): 80% and 43%
  Population Hoechst High Intensity Objects (%): 2% and 1%
  Population Membrane Permeable-Phenotype (%): 0% and 5%
  Population Mitochondria Different-Phenotype (%): 10% and 11%
  Population Mitotic Cells (%): 56% and 72%
  Population Normal (%): 97% and 98%
  Population Pyknosed Nuclei (%): 11% and 25%
  Population Tubulin-Different-Phenotype (%): 38% and 55%
  Total Cell Count: 139 and 157
Fibroblast; [2]
  Population Apoptotic (%): 31% and 41%
  Population Fragmented Nuclei (%): 23% and 41%
  Population Healthy Nuclei (%): 50% and 29%
  Population Hoechst High Intensity Objects (%): 1% and 8%
  Population Membrane Permeable-Phenotype (%): 0% and 20%
  Population Mitochondria Different-Phenotype (%): 10% and 14%
  Population Mitotic Cells (%): 68% and 58%
  Population Normal (%): 98% and 91%
  Population Pyknosed Nuclei (%): 25% and 29%
  Population Tubulin-Different-Phenotype (%): 80% and 97%
  Total Cell Count: 172 and 128
Fibroblast; [3]
  Population Apoptotic (%): 72% and 48%
  Population Healthy Nuclei (%): 80% and 44%
  Population Hoechst High Intensity Objects (%): 1% and 4%
  Population Membrane Permeable-Phenotype (%): 0% and 6%
  Population Mitotic Cells (%): 27% and 51%
  Population Normal (%): 98% and 95%
  Population Pyknosed Nuclei (%): 8% and 20%
  Population Tubulin-Different-Phenotype (%): 34% and 71%
  Total Cell Count: 139 and 148
Fibroblast; [4]
  Population Apoptotic (%): 38% and 41%
  Population Fragmented Nuclei (%): 26% and 43%
  Population Healthy Nuclei (%): 52% and 28%
  Population Hoechst High Intensity Objects (%): 2% and 6%
  Population Membrane Permeable-Phenotype (%): 0% and 17%
  Population Mitochondria Different-Phenotype (%): 26% and 25%
  Population Mitotic Cells (%): 61% and 58%
  Population Normal (%): 97% and 93%
  Population Pyknosed Nuclei (%): 20% and 27%
  Population Tubulin-Different-Phenotype (%): 67% and 94%
  Total Cell Count: 179 and 131
Fibroblast; [5]
  Population Apoptotic (%): 88% and 69%
  Population Fragmented Nuclei (%): 16% and 38%
  Population Healthy Nuclei (%): 77% and 43%
  Population Hoechst High Intensity Objects (%): 2%
  Population Membrane Permeable-Phenotype (%): 0% and 6%
  Population Mitochondria Different-Phenotype (%): 7% and 12%
  Population Mitotic Cells (%): 11% and 30%
  Population Normal (%): 97%
  Population Pyknosed Nuclei (%): 6% and 17%
  Population Tubulin-Different-Phenotype (%): 37% and 60%
  Total Cell Count: 147 and 151
Fibroblast; [6]
  Population Apoptotic (%): 81% and 36%
  Population Fragmented Nuclei (%): 32% and 57%
  Population Healthy Nuclei (%): 53% and 29%
  Population Hoechst High Intensity Objects (%): 2% and 0%
  Population Membrane Permeable-Phenotype (%): 0% and 11%
  Population Mitochondria Different-Phenotype (%): 32% and 30%
  Population Normal (%): 97% and 100%
  Population Pyknosed Nuclei (%): 14% and 13%
  Population Tubulin-Different-Phenotype (%): 78% and 95%
  Total Cell Count: 187 and 142
HEK-293T; [1]
  Population Apoptotic (%): 36% and 54%
  Population Fragmented Nuclei (%): 6%
  Population Healthy Nuclei (%): 79% and 80%
  Population Hoechst High Intensity Objects (%): 8% and 4%
  Population Membrane Permeable-Phenotype (%): 0%
  Population Mitochondria Different-Phenotype (%): 59% and 60%
  Population Mitotic Cells (%): 63% and 45%
  Population Normal (%): 91% and 95%
  Population Pyknosed Nuclei (%): 13% and 12%
  Population Tubulin-Different-Phenotype (%): 44% and 34%
  Total Cell Count: 373 and 375
HEK-293T; [2]
  Population Apoptotic (%): 57% and 70%
  Population Fragmented Nuclei (%): 7% and 6%
  Population Healthy Nuclei (%): 75% and 73%
  Population Hoechst High Intensity Objects (%): 12% and 14%
  Population Membrane Permeable-Phenotype (%): 0% and 1%
  Population Mitochondria Different-Phenotype (%): 82% and 85%
  Population Mitotic Cells (%): 42% and 29%
  Population Normal (%): 87% and 85%
  Population Pyknosed Nuclei (%): 17% and 20%
  Population Tubulin-Different-Phenotype (%): 62% and 63%
  Total Cell Count: 307 and 388
HEK-293T; [3]
  Population Apoptotic (%): 36% and 37%
  Population Fragmented Nuclei (%): 5% and 7%
  Population Healthy Nuclei (%): 76% and 79%
  Population Hoechst High Intensity Objects (%): 6% and 4%
  Population Membrane Permeable-Phenotype (%): 2% and 0%
  Population Mitochondria Different-Phenotype (%): 38% and 44%
  Population Mitotic Cells (%): 63% and 62%
  Population Normal (%): 93% and 95%
  Population Pyknosed Nuclei (%): 17% and 12%
  Population Tubulin-Different-Phenotype (%): 34% and 23%
  Total Cell Count: 450 and 456
HEK-293T; [4]
  Population Apoptotic (%): 65% and 73%
  Population Fragmented Nuclei (%): 8% and 4%
  Population Healthy Nuclei (%): 68%
  Population Hoechst High Intensity Objects (%): 14% and 13%
  Population Membrane Permeable-Phenotype (%): 0%
  Population Mitochondria Different-Phenotype (%): 94% and 89%
  Population Mitotic Cells (%): 34% and 26%
  Population Normal (%): 85% and 86%
  Population Pyknosed Nuclei (%): 22% and 26%
  Population Tubulin-Different-Phenotype (%): 62% and 61%
  Total Cell Count: 319 and 391
HEK-293T; [5]
  Population Apoptotic (%): 31% and 32%
  Population Fragmented Nuclei (%): 10% and 11%
  Population Healthy Nuclei (%): 79% and 80%
  Population Hoechst High Intensity Objects (%): 4% and 3%
  Population Membrane Permeable-Phenotype (%): 1% and 2%
  Population Mitochondria Different-Phenotype (%): 32% and 23%
  Population Mitotic Cells (%): 68% and 67%
  Population Normal (%): 95% and 96%
  Population Pyknosed Nuclei (%): 10% and 8%
  Population Tubulin-Different-Phenotype (%): 23% and 18%
  Total Cell Count: 621 and 787
HEK-293T; [6]
  Population Apoptotic (%): 66% and 63%
  Population Fragmented Nuclei (%): 11% and 12%
  Population Healthy Nuclei (%): 68% and 73%
  Population Hoechst High Intensity Objects (%): 12% and 10%
  Population Membrane Permeable-Phenotype (%): 0%
  Population Mitochondria Different-Phenotype (%): 89% and 88%
  Population Mitotic Cells (%): 33% and 36%
  Population Normal (%): 87% and 89%
  Population Pyknosed Nuclei (%): 20% and 14%
  Population Tubulin-Different-Phenotype (%): 67% and 64%
  Total Cell Count: 406 and 423
U2OS; [1]
  Population Apoptotic (%): 78% and 80%
  Population Fragmented Nuclei (%): 25% and 18%
  Population Healthy Nuclei (%): 65% and 75%
  Population Hoechst High Intensity Objects (%): 5% and 1%
  Population Membrane Permeable-Phenotype (%): 14% and 5%
  Population Mitochondria Different-Phenotype (%): 4% and 2%
  Population Mitotic Cells (%): 21% and 20%
  Population Normal (%): 94% and 98%
  Population Pyknosed Nuclei (%): 8% and 6%
  Population Tubulin-Different-Phenotype (%): 10% and 1%
  Total Cell Count: 236 and 150
U2OS; [2]
  Population Apoptotic (%): 64% and 68%
  Population Fragmented Nuclei (%): 35% and 24%
  Population Healthy Nuclei (%): 40% and 56%
  Population Hoechst High Intensity Objects (%): 5% and 0%
  Population Membrane Permeable-Phenotype (%): 70% and 49%
  Population Mitochondria Different-Phenotype (%): 37% and 61%
  Population Mitotic Cells (%): 35% and 31%
  Population Normal (%): 94% and 99%
  Population Pyknosed Nuclei (%): 24% and 18%
  Population Tubulin-Different-Phenotype (%): 65% and 70%
  Total Cell Count: 255 and 102
U2OS; [3]
  Population Apoptotic (%): 87% and 61%
  Population Fragmented Nuclei (%): 23% and 16%
  Population Healthy Nuclei (%): 64% and 71%
  Population Hoechst High Intensity Objects (%): 3% and 0%
  Population Membrane Permeable-Phenotype (%): 9% and 5%
  Population Mitochondria Different-Phenotype (%): 4% and 2%
  Population Normal (%): 96% and 99%
  Population Pyknosed Nuclei (%): 12%
  Population Tubulin-Different-Phenotype (%): 6% and 2%
  Total Cell Count: 263 and 176
U2OS; [4]
  Population Apoptotic (%): 71% and 69%
  Population Fragmented Nuclei (%): 36% and 25%
  Population Healthy Nuclei (%): 37% and 49%
  Population Hoechst High Intensity Objects (%): 5% and 2%
  Population Membrane Permeable-Phenotype (%): 47% and 34%
  Population Mitochondria Different-Phenotype (%): 38% and 58%
  Population Mitotic Cells (%): 28% and 30%
  Population Normal (%): 94% and 97%
  Population Pyknosed Nuclei (%): 26% and 24%
  Population Tubulin-Different-Phenotype (%): 47% and 60%
  Total Cell Count: 253 and 95
U2OS; [5]
  Population Apoptotic (%): 80% and 84%
  Population Fragmented Nuclei (%): 23% and 12%
  Population Healthy Nuclei (%): 67% and 79%
  Population Hoechst High Intensity Objects (%): 3% and 0%
  Population Membrane Permeable-Phenotype (%): 9% and 6%
  Population Mitochondria Different-Phenotype (%): 6% and 3%
  Population Mitotic Cells (%): 20% and 15%
  Population Normal (%): 96% and 99%
  Population Pyknosed Nuclei (%): 8%
  Population Tubulin-Different-Phenotype (%): 6% and 5%
  Total Cell Count: 355 and 220
U2OS; [6]
  Population Apoptotic (%): 86% and 66%
  Population Fragmented Nuclei (%): 44% and 30%
  Population Healthy Nuclei (%): 30% and 49%
  Population Hoechst High Intensity Objects (%): 5% and 4%
  Population Membrane Permeable-Phenotype (%): 46% and 45%
  Population Mitochondria Different-Phenotype (%): 31% and 45%
  Population Mitotic Cells (%): 13% and 33%
  Population Normal (%): 94% and 95%
  Population Pyknosed Nuclei (%): 25% and 20%
  Population Tubulin-Different-Phenotype (%): 37% and 50%
  Total Cell Count: 285 and 109
